From ChEMBL document CHEMBL4431374, “Synthesis and Antitubercular Activity of New Benzo[b]thiophenes” (ACS Med Chem Lett, 2016) come the findings set out here.

≈ marks a conversion by molar mass, not a printed value. Calls of active or inactive are those of the source. The rule behind the calls is not given here.

What all share (assay type): functional
In test [1] the test system is Mycobacterium tuberculosis variant bovis BCG. The test can be described thus: Antitubercular activity against drug resistant dormant Mycobacterium bovis BCG ATCC 35734 at 3 to 30 ug/ml after 12 days by nitrate reductase assay.
Test [2] shares this test system. The test can be described thus: Antitubercular activity against dormant Mycobacterium bovis BCG ATCC 35734 after 12 days by nitrate reductase assay. Conditions: for MIC90: ATCC 35734, 288 h.
In test [3] the test system is Mycobacterium tuberculosis. Description: Antitubercular activity against drug resistant active Mycobacterium tuberculosis H37Ra ATCC 25177 after 8 days by XTT reduction menadione assay. Conditions: H37Ra ATCC 25177, 192 h. In outline:
(§1)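 H37Ra was tested by microdilution in 96-well plates, at 30–0.001 μg/mL in one-third dilutions. Each plate carried a rifampicin and isoniazid dilution series as positive controls. Growth was scored by XTT reduction menadione assay (XRMA) and cross-checked by a final absorbance reading at 600 nm.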

In test [4] the test system is Mycobacterium tuberculosis. The test can be described thus: Antitubercular activity against drug resistant dormant Mycobacterium tuberculosis H37Ra ATCC 25177 after 12 days by XTT reduction menadione assay. Particulars: H37Ra ATCC 25177, 288 h. The essentials: as §1
Test [5] relates to Mycobacterium tuberculosis variant bovis BCG. The test can be described thus: Antitubercular activity against active Mycobacterium bovis BCG ATCC 35734 after 8 days by nitrate reductase assay. Conditions: for MIC90: ATCC 35734, 192 h.

As for `Oc1ccccc1-c1cc(-c2cc3ccccc3s2)[nH]n1`, the Activity in test [1] is listed as greater than 97%.
On to `Cc1ccc(C(=O)CC(=O)c2cc3ccccc3s2)c(O)c1`, for which the MIC90 in test [2] was found to be 1.61 µg/mL (≈ 5.19 µM); in test [3], 8.97 µg/mL (≈ 28.9 µM); in test [4], 9.42 µg/mL (≈ 30.4 µM); in test [5], 1.68 µg/mL (≈ 5.41 µM). Also, in test [1], the Activity is greater than 97%.
For `Cc1ccc2oc(-c3cc4ccccc4s3)cc(=O)c2c1`, the MIC90 in test [2] worked out at 0.61 µg/mL (≈ 2.09 µM); in test [3], 22.9 µg/mL (≈ 78.2 µM); in test [4] it was 7.22 µg/mL (≈ 24.7 µM); in test [5] it was 0.62 µg/mL (≈ 2.12 µM).
For `O=C(CC(=O)c1cc(Cl)ccc1O)c1cc2ccccc2s1`, the MIC90 in test [2] is 2.7 µg/mL (≈ 8.16 µM); in test [3], 5.3 µg/mL (≈ 16 µM); in test [4], 2.73 µg/mL (≈ 8.25 µM); in test [5] it was 2.22 µg/mL (≈ 6.71 µM). The molecule also had an Activity in test [1] greater than 97%.
As to `CO[C@H]1/C=C/O[C@@]2(C)Oc3c(C)c(O)c4c(O)c(c(/C=N/N5CCN(C)CC5)c(O)c4c3C2=O)NC(=O)/C(C)=C\C=C\[C@H](C)[C@H](O)[C@@H](C)[C@@H](O)[C@@H](C)[C@H](OC(C)=O)[C@@H]1C` [RIFAMPIN], the MIC90 in test [2] is 0.0042 µg/mL (≈ 0.0051 µM); in test [3], greater than 10 µg/mL; in test [4], greater than 10 µg/mL; in test [5] it was 0.004 µg/mL (≈ 0.00486 µM).
As for `NNC(=O)c1ccncc1` [ISONIAZID], the MIC90 in test [2] was 0.0078 µg/mL (≈ 0.0569 µM); in test [3] it was greater than 10 µg/mL; in test [4] it was greater than 10 µg/mL; in test [5], 0.075 µg/mL (≈ 0.547 µM).
On to `Cc1cc2oc(-c3cc4ccccc4s3)cc(=O)c2cc1Cl`, for which the MIC90 in test [2] amounted to 0.6 µg/mL (≈ 1.84 µM); in test [3] it was 9.58 µg/mL (≈ 29.3 µM); in test [4], 9.1 µg/mL (≈ 27.8 µM); in test [5] it was 0.56 µg/mL (≈ 1.71 µM).
In turn, `Cc1ccc(O)c(C(=O)CC(=O)c2cc3ccccc3s2)c1` returned an MIC90 in test [2] of 0.71 µg/mL (≈ 2.29 µM).
For `O=C(CC(=O)c1cc(Cl)cc(Cl)c1O)c1cc2ccccc2s1`, the outcome in test [2] and in test [5] was Active.
For `Cc1cc(O)c(C(=O)CC(=O)c2cc3ccccc3s2)cc1Cl`, the MIC90 in test [2] was 0.9 µg/mL (≈ 2.61 µM); in test [5], 0.56 to 1.9 µg/mL (≈ 1.62 to 5.51 µM). The molecule further came in with an Activity in test [1] greater than 97%.
In turn, `Cc1ccc(O)c(-c2cc(-c3cc4ccccc4s3)[nH]n2)c1` yielded an Activity in test [1] greater than 97%.
Turning to `Oc1ccc(Cl)cc1-c1cc(-c2cc3ccccc3s2)[nH]n1`, the Activity in test [1] is given as greater than 97%.
With `O=C(CC(=O)c1ccccc1O)c1cc2ccccc2s1`, the MIC90 in test [2] worked out at 1.36 µg/mL (≈ 4.59 µM); in test [3], 12.4 µg/mL (≈ 41.9 µM); in test [4], 2.87 µg/mL (≈ 9.68 µM); in test [5] it was 2.34 µg/mL (≈ 7.9 µM). Also, in test [1], the Activity is on record as greater than 97%.
Regarding `O=C(CC(=O)c1cc(Br)ccc1O)c1cc2ccccc2s1`, the MIC90 in test [2] was determined as 1.77 µg/mL (≈ 4.72 µM); in test [3], 8.04 µg/mL (≈ 21.4 µM); in test [4], 7.11 µg/mL (≈ 18.9 µM); in test [5] it was 1.16 µg/mL (≈ 3.09 µM). This molecule registered an Activity in test [1] greater than 97%.
